Test results as given in publication PMC6044872 (ACS Omega, 2017).

Assays:
[1] = system: MUC1 glycopeptides PDT*R-Tn-20-, 40-, 60-, 100-mer and PDT*R-STn-20-, 40-, 60-, 100-mer; format: binding; details: ELISA signals with 20-, 60- and 100-mer glycopeptides
Summary of the method: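 Streptavidin (10 μg/mL in 50 mM Tris–HCl, pH 7.5) coated overnight at 4 °C; blocked 2 h at RT. Biotinylated Tn- or STn-glycopeptides (20-, 40-, 60-, 100-mer) captured overnight at 4 °C. Antibody overnight at 4 °C, HRP-anti-mouse IgG 2 h at RT. TMB 30 min, H2SO4 stop, A450. Antibody concentration set separately for each antibody.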

[2] = system: T-47D breast cancer cells; test: Flow cytometry binding to T-47D; format: cell-based, human
Summary of the method: (§1)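 Cells were grown 48 h, trypsinized and washed in PBS with 10% FBS. 1.0 × 10^6 cells in 200 μL antibody solution, 2 h on ice. FITC-labelled anti-mouse IgG 1 h on ice, then three washes and resuspension in PBS/10% FBS. Analysed by flow cytometry; histograms overlaid on isotype control antibody.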

[3] = system: 184A1 mammary epithelial cells; test: Flow cytometry binding to 184A1; format: cell-based, human
Summary of the method: as §1

[4] = system: H292 mucoepidermoid carcinoma cells; test: Flow cytometry binding to H292; format: cell-based, human
Summary of the method: as §1

[5] = system: Calu-3 lung adenocarcinoma cells; test: Flow cytometry binding to Calu-3; format: cell-based, human
Summary of the method: as §1

[6] = system: A549 lung adenocarcinoma epithelial cells; test: Flow cytometry binding to A549; format: cell-based, human
Summary of the method: as §1

B1: PankoMab: anti-MUC1 antibody (Glycotope, Germany), established using desialylated MUC1 as the immunogen (antibody, chains of the INN, looked up, V domains shown)
VH: EVQLVESGGGLVQPGGSMRLSCVASGFPFSNYWMNWVRQAPGKGLEWVGEIRLKSNNYTTHYAESVKGRFTISRDDSKNSLYLQMNSLKTEDTAVYYCTRHYYFDYWGQGTLVTVSS
VL: DIVMTQSPLSNPVTPGEPASISCRSSKSLLHSNGITYFFWYLQKPGQSPQLLIYQMSNLASGVPDRFSGSGSGTDFTLRISRVEAEDVGVYYCAQNLELPPTFGQGTKVEIK
For B1, the “Tandem-repeat dependence of binding” value [1] was “tandem-repeat-dependent manner”, the “Binding to T-47D (in words)” value [2] was “bound only to T-47D” and the “Binding to 184A1 (in words)” value [3] was “hardly bound”. The “Binding to H292 (in words)” value [4] was “hardly bound”, the “Binding to Calu-3 (in words)” value [5] was “hardly bound” and the “Binding to A549 (in words)” value [6] was “hardly bound”.
